Test results taken from ChEMBL document CHEMBL5724801, “EUbOPEN Chemogenomics Library - Multiplex” (2024).
Several values for one entry are separate records, joined by “and”; a condition that tells them apart may be missing. Equal entries are not always repeated.

System: HEK-293T
Test: Multiplex assay against HEK293T
Format: toxicity, cell-based
Settings: human
Method in brief: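 Live cells were stained at seeding with Hoechst33342, BioTracker Green Microtubule Cytoskeleton Dye, MitoTracker Red and Annexin V Alexa Fluor 680, then imaged on a CQ1 microscope at 37°C and 5% CO2 after compound addition. CellPathfinder machine-learning gating split cells into Hoechst high-intensity objects or normal cells. Normal cells were split into healthy, pyknosed or fragmented nuclei, and pyknosed cells into mitotic or apoptotic. Tubulin, mitochondrial-mass and membrane-permeability phenotypes are per cents of healthy-nucleus cells.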

[1] = 12 h, 1 µM, compound concentration 1 uM
[2] = 12 h, 10 µM, compound concentration 10 uM
[3] = 24 h, 1 µM, compound concentration 1 uM
[4] = 24 h, 10 µM, compound concentration 10 uM
[5] = 48 h, 1 µM, compound concentration 1 uM
[6] = 48 h, 10 µM, compound concentration 10 uM

`Cc1ccc(OCC(O)C(C)NC(C)C)c2c1CCC2.Cl` (stereo unspecified) was tested, and the “Population Apoptotic (%)” value [1] was 34% and 45%, the “Population Fragmented Nuclei (%)” value [1] was 6% and 5% and the “Population Healthy Nuclei (%)” value [1] was 81% and 84%. The “Population Hoechst High Intensity Objects (%)” value [1] was 5%, the “Population Membrane Permeable-Phenotype (%)” value [1] was 0% and the “Population Mitochondria Different-Phenotype (%)” value [1] was 54% and 65%. The “Population Mitotic Cells (%)” value [1] was 65% and 54%, the “Population Normal (%)” value [1] was 94% and the “Population Pyknosed Nuclei (%)” value [1] was 12% and 10%. The “Population Tubulin-Different-Phenotype (%)” value [1] was 40% and 22%, the “Total Cell Count” value [1] was 409 and 360 and the “Population Apoptotic (%)” value [2] was 43%. The “Population Fragmented Nuclei (%)” value [2] was 7% and 9%, the “Population Healthy Nuclei (%)” value [2] was 67% and 76% and the “Population Membrane Permeable-Phenotype (%)” value [2] was 0%. The “Population Mitochondria Different-Phenotype (%)” value [2] was 66% and 79%, the “Population Mitotic Cells (%)” value [2] was 56% and the “Population Normal (%)” value [2] was 96% and 81%. The “Population Pyknosed Nuclei (%)” value [2] was 25% and 14%, the “Population Tubulin-Different-Phenotype (%)” value [2] was 61% and 59% and the “Total Cell Count” value [2] was 247 and 323. For the same molecule, the “Population Apoptotic (%)” value [3] was 35% and 28%, the “Population Fragmented Nuclei (%)” value [3] was 6% and 7% and the “Population Healthy Nuclei (%)” value [3] was 80% and 83%. The “Population Hoechst High Intensity Objects (%)” value [3] was 3% and 4%, the “Population Membrane Permeable-Phenotype (%)” value [3] was 0% and the “Population Mitochondria Different-Phenotype (%)” value [3] was 38% and 45%. The “Population Mitotic Cells (%)” value [3] was 64% and 71%, the “Population Normal (%)” value [3] was 96% and 95% and the “Population Pyknosed Nuclei (%)” value [3] was 12% and 9%. For the same molecule, the “Population Tubulin-Different-Phenotype (%)” value [3] was 25% and 17%, the “Total Cell Count” value [3] was 548 and 444 and the “Population Apoptotic (%)” value [4] was 46% and 50%. For the same molecule, the “Population Fragmented Nuclei (%)” value [4] was 11% and 9%, the “Population Healthy Nuclei (%)” value [4] was 71% and 78% and the “Population Hoechst High Intensity Objects (%)” value [4] was 5% and 11%. For the same molecule, the “Population Membrane Permeable-Phenotype (%)” value [4] was 1% and 0%, the “Population Mitochondria Different-Phenotype (%)” value [4] was 53% and 60% and the “Population Mitotic Cells (%)” value [4] was 53% and 50%. For the same molecule, the “Population Normal (%)” value [4] was 94% and 88%, the “Population Pyknosed Nuclei (%)” value [4] was 17% and 11% and the “Population Tubulin-Different-Phenotype (%)” value [4] was 47%. The “Total Cell Count” value [4] was 334 and 399, the “Population Apoptotic (%)” value [5] was 24% and 26% and the “Population Fragmented Nuclei (%)” value [5] was 12% and 11%. For the same molecule, the “Population Healthy Nuclei (%)” value [5] was 79% and 81%, the “Population Hoechst High Intensity Objects (%)” value [5] was 3% and 1% and the “Population Membrane Permeable-Phenotype (%)” value [5] was 0%. For the same molecule, the “Population Mitochondria Different-Phenotype (%)” value [5] was 28% and 27%, the “Population Mitotic Cells (%)” value [5] was 75% and 73% and the “Population Normal (%)” value [5] was 96% and 98%. For the same molecule, the “Population Pyknosed Nuclei (%)” value [5] was 8% and 7%, the “Population Tubulin-Different-Phenotype (%)” value [5] was 14% and the “Total Cell Count” value [5] was 804 and 660. For the same molecule, the “Population Apoptotic (%)” value [6] was 40% and 34%, the “Population Fragmented Nuclei (%)” value [6] was 10% and 11% and the “Population Healthy Nuclei (%)” value [6] was 74% and 80%. For the same molecule, the “Population Hoechst High Intensity Objects (%)” value [6] was 5%, the “Population Membrane Permeable-Phenotype (%)” value [6] was 0% and 1% and the “Population Mitochondria Different-Phenotype (%)” value [6] was 48% and 39%. For the same molecule, the “Population Mitotic Cells (%)” value [6] was 59% and 66%, the “Population Normal (%)” value [6] was 94% and the “Population Pyknosed Nuclei (%)” value [6] was 14% and 8%. The “Population Tubulin-Different-Phenotype (%)” value [6] was 43% and 41% and the “Total Cell Count” value [6] was 435 and 611.
With `COc1cc(OC2CCN(C(C)=O)CC2)ccc1C(=O)N1CCC(N2C(=O)OCc3ccccc32)CC1` the “Population Apoptotic (%)” value [1] was 28% and 48%, the “Population Fragmented Nuclei (%)” value [1] was 5% and the “Population Healthy Nuclei (%)” value [1] was 83% and 76%. The “Population Hoechst High Intensity Objects (%)” value [1] was 7%, the “Population Membrane Permeable-Phenotype (%)” value [1] was 0% and the “Population Mitochondria Different-Phenotype (%)” value [1] was 37% and 59%. The “Population Mitotic Cells (%)” value [1] was 71% and 51%, the “Population Normal (%)” value [1] was 92% and the “Population Pyknosed Nuclei (%)” value [1] was 11% and 18%. For the same molecule, the “Population Tubulin-Different-Phenotype (%)” value [1] was 26% and 21%, the “Total Cell Count” value [1] was 477 and 381 and the “Population Apoptotic (%)” value [2] was 40% and 67%. The “Population Fragmented Nuclei (%)” value [2] was 9% and 4%, the “Population Healthy Nuclei (%)” value [2] was 77% and 80% and the “Population Hoechst High Intensity Objects (%)” value [2] was 8% and 6%. The “Population Membrane Permeable-Phenotype (%)” value [2] was 0%, the “Population Mitochondria Different-Phenotype (%)” value [2] was 57% and 77% and the “Population Mitotic Cells (%)” value [2] was 60% and 32%. The “Population Normal (%)” value [2] was 91% and 93%, the “Population Pyknosed Nuclei (%)” value [2] was 13% and 14% and the “Population Tubulin-Different-Phenotype (%)” value [2] was 47% and 40%. The “Total Cell Count” value [2] was 436 and 316, the “Population Apoptotic (%)” value [3] was 28% and 48% and the “Population Fragmented Nuclei (%)” value [3] was 9% and 7%. For the same molecule, the “Population Healthy Nuclei (%)” value [3] was 78% and 80%, the “Population Hoechst High Intensity Objects (%)” value [3] was 4% and 6% and the “Population Membrane Permeable-Phenotype (%)” value [3] was 2% and 0%. For the same molecule, the “Population Mitochondria Different-Phenotype (%)” value [3] was 25% and 40%, the “Population Mitotic Cells (%)” value [3] was 71% and 51% and the “Population Normal (%)” value [3] was 95% and 93%. The “Population Pyknosed Nuclei (%)” value [3] was 11% and 12%, the “Population Tubulin-Different-Phenotype (%)” value [3] was 17% and 15% and the “Total Cell Count” value [3] was 598 and 491. For the same molecule, the “Population Apoptotic (%)” value [4] was 31% and 49%, the “Population Fragmented Nuclei (%)” value [4] was 8% and 7% and the “Population Healthy Nuclei (%)” value [4] was 78%. For the same molecule, the “Population Hoechst High Intensity Objects (%)” value [4] was 3% and 4%, the “Population Membrane Permeable-Phenotype (%)” value [4] was 0% and the “Population Mitochondria Different-Phenotype (%)” value [4] was 44% and 58%. For the same molecule, the “Population Mitotic Cells (%)” value [4] was 68% and 50%, the “Population Normal (%)” value [4] was 96% and 95% and the “Population Pyknosed Nuclei (%)” value [4] was 13% and 14%. For the same molecule, the “Population Tubulin-Different-Phenotype (%)” value [4] was 36% and 29%, the “Total Cell Count” value [4] was 523 and 393 and the “Population Apoptotic (%)” value [5] was 20% and 33%. The “Population Fragmented Nuclei (%)” value [5] was 13% and 11%, the “Population Healthy Nuclei (%)” value [5] was 78% and 80% and the “Population Hoechst High Intensity Objects (%)” value [5] was 3% and 2%. The “Population Membrane Permeable-Phenotype (%)” value [5] was 1%, the “Population Mitochondria Different-Phenotype (%)” value [5] was 19% and 23% and the “Population Mitotic Cells (%)” value [5] was 79% and 66%. For the same molecule, the “Population Normal (%)” value [5] was 96% and 97%, the “Population Pyknosed Nuclei (%)” value [5] was 8% and 7% and the “Population Tubulin-Different-Phenotype (%)” value [5] was 13% and 12%. The “Total Cell Count” value [5] was 902 and 655, the “Population Apoptotic (%)” value [6] was 36% and the “Population Fragmented Nuclei (%)” value [6] was 13% and 12%. For the same molecule, the “Population Healthy Nuclei (%)” value [6] was 78% and 80%, the “Population Hoechst High Intensity Objects (%)” value [6] was 4% and 3% and the “Population Membrane Permeable-Phenotype (%)” value [6] was 0%. The “Population Mitochondria Different-Phenotype (%)” value [6] was 30% and 39%, the “Population Mitotic Cells (%)” value [6] was 63% and the “Population Normal (%)” value [6] was 95% and 96%. The “Population Pyknosed Nuclei (%)” value [6] was 8% and 7%, the “Population Tubulin-Different-Phenotype (%)” value [6] was 21% and 16% and the “Total Cell Count” value [6] was 813 and 625.
